“Also recorded” adds a separate entry of the source. Like-named read-outs stand apart in the source and are kept apart here. Values belong to the molecule of their own block, whether it stands above or below them.
Assays:
[1] = target: T1, Recombinant human glyoxalase I (GLO1) (Homo sapiens, UniProt Q04760); test: Human Glyoxalase 1 enzyme assay; type: biochemical; details: for GLO1 inhibition compared with 8-MSQ, in words: SAR statement
T1 sequence (Q04760 2-184 limits assumed): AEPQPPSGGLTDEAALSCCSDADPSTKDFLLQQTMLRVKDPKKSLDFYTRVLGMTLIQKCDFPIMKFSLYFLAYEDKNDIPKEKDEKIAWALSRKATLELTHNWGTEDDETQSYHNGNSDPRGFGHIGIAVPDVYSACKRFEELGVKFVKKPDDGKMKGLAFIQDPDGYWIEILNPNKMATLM
Method in brief: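 Recombinant human GLO1 (40 ng) was preincubated 15–20 min with test compound in 100 mM sodium phosphate, pH 7.0. Substrate was GSH and methylglyoxal (each from 100 mM stock) mixed in buffer and left 20 min at room temperature to form hemithioacetal, then added. DMSO ≤5% final. A240 read every minute for 8 min. Rates were normalized to the uninhibited control (100%) after no-enzyme background subtraction. IC50s were benchmarked against a reference N-hydroxypyridone inhibitor. Library screens used 200 and 50 µM fragment, with a >50% inhibition hit threshold.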

[2] = tested on: human GLO1; details: cited from earlier work
[3] = tested on: mice; test: Observational assessment of toxicity after i.p. dosing; type: in vivo
[4] = tested on: FVB/NJ mice; test: Open field test; type: in vivo; details: 12.5 mg/kg i.p., 90 min after injection, 30 min test
Method in brief: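 Male and female FVB/NJ mice, 108–148 days old, tested in the light phase, were given 12.5 mg/kg i.p. or vehicle ([…]). After 90 min in the home cage, each was placed centrally in a 43×43×33 cm chamber under dim light inside a sound- and light-attenuating box for 30 min of free exploration. An infrared beam grid tracked distance traveled.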

[5] = tested on: FVB/NJ mice; test: Forced swim test; type: in vivo; details: 12.5 mg/kg i.p., 120 min before test, p=0.041
[6] = tested on: MG levels in brain; test: Brain methylglyoxal; type: in vivo; details: for MG per mg brain tissue: mice, 30-240 min post-dose, vehicle 1.1 ± 0.3
Method in brief: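 Separate mouse cohort dosed i.p. at 12.5 or 25 mg/kg. Brains collected at 30, 60, 120 and 240 min post-dose, n=3 per time point. Under isoflurane, mice were perfused transcardially with PBS, then brains were weighed, flash-frozen and stored at −80 °C. Tissue was minced, extracted with acetonitrile, bead-homogenized, centrifuged and filtered (2 µm). MG was quantified by LC-MS/MS against an 11-point 5–5000 ng/mL curve spiked into blank brain, expressed per mg wet tissue.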

Structure (SMILES): CS(=O)(=O)Nc1ccc(-c2cncnc2)c2cccnc12 [Compound 39, N-(5-(Pyrimidin-5-yl)quinolin-8-yl)methanesulfonamide]
GLO1 inhibition compared with 8-MSQ, in words [1]: not well tolerated

Structure (SMILES): COc1ccccc1S(=O)(=O)Nc1cccc2cccnc12 [Compound 17, 2-Methoxy-N-(quinolin-8-yl)benzenesulfonamide]
GLO1 inhibition compared with 8-MSQ, in words [1]: not tolerated

Structure (SMILES): CS(=O)(=O)Nc1ccc(-c2ccncc2)c2cccnc12 [Compound 38, N-(5-(Pyridin-4-yl)quinolin-8-yl)methanesulfonamide]
GLO1 inhibition compared with 8-MSQ, in words [1]: not well tolerated

Structure (SMILES): COCCCn1ccc2cc(-c3cc(-c4ccccc4)cc(=O)n3O)cnc21 [Chugai-3d]
IC50 ([2]; reported by Chugai Pharmaceuticals): 11 nM

inhibition in second MBP library screening ([1]; fragment concentration 50 μM): essentially complete inhibition
Structure (SMILES): CS(=O)(=O)Nc1cccc2cccnc12 [Compound 8-MSQ, N-(Quinolin-8-yl)methanesulfonamide]

Structure (SMILES): CS(=O)(=O)Nc1ccc(N2CCOCC2)c2cccnc12 [Compound 46, N-(5-Morpholinoquinolin-8-yl)methanesulfonamide]
GLO1 inhibition compared with 8-MSQ, in words [1]: not well tolerated

improvement in inhibition relative to 8-MSQ ([1]; ratio of IC50 values vs 8-MSQ): 2 fold
Structure (SMILES): O=S(=O)(Nc1cccc2cccnc12)c1ccccc1 [Compound 8, N-(Quinolin-8-yl)benzenesulfonamide]

Structure (SMILES): O=S(=O)(Nc1ccc(-c2ccc(Cl)cc2)c2cccnc12)c1ccccn1 [Compound 48, N-(5-(4-Chlorophenyl)quinolin-8-yl)pyridine-2-sulfonamide]
observed toxicity ([3]; i.p. doses of 50 mg/kg and higher): visibly toxic

IC50 [1]: 1900 ± 200 nM
Structure (SMILES): O=c1cc(-c2ccccc2)cc(-c2ccccc2)n1O [Chugai-1, 1-hydroxy-4,6-diphenylpyridin-2(1H)-one, reference compound]
IC50 ([2]; value reported in the original literature report): 1190 nM

loss of affinity compared to 8-MSQ ([1]; ratio of IC50 values vs 8-MSQ): ~ 2 fold
Structure (SMILES): Cc1ccc2cccc(NS(C)(=O)=O)c2n1 [Compound 7, N-(2-Methylquinolin-8-yl)methanesulfonamide]

improvement in inhibition relative to 8-MSQ ([1]; ratio of IC50 values vs 8-MSQ): ~ 14 fold
Structure (SMILES): O=S(=O)(Nc1cccc2cccnc12)c1ccccn1 [Compound 23, N-(Quinolin-8-yl)pyridine-2-sulfonamide]

GLO1 inhibition compared with 8-MSQ, in words [1]: slight increase in inhibition
Structure (SMILES): Cc1ccc2cccc(NS(=O)(=O)c3ccccc3)c2n1 [Compound 9, N-(2-Methylquinolin-8-yl)benzenesulfonamide]

Structure (SMILES): N#Cc1ccccc1S(=O)(=O)Nc1cccc2cccnc12 [Compound 20, 2-Cyano-N-(quinolin-8-yl)benzenesulfonamide]
GLO1 inhibition compared with 8-MSQ, in words [1]: not tolerated

Structure (SMILES): CS(=O)(=O)Nc1ccc(N2CCCCC2)c2cccnc12 [Compound 45, N-(5-(Piperidin-1-yl)quinolin-8-yl)methanesulfonamide]
GLO1 inhibition compared with 8-MSQ, in words [1]: not well tolerated

Structure (SMILES): COc1cc(CCc2cc(NS(=O)(=O)c3ccccn3)c3ncccc3c2)cc(OC)c1 [Compound 60, N-(6-(3,5-Dimethoxyphenethyl)quinolin-8-yl)pyridine-2-sulfonamide]
locomotor activity in open field vs vehicle [4]: no effect | immobility in the FST vs vehicle [5]: reduction in percent immobility; also recorded: significant decrease in the time spent immobile; also recorded: reduced immobility | observational assessment of toxicity ([3]; doses up to 100 mg/kg i.p.): no adverse responses | increase of MG levels in brain vs vehicle-treated mice ([6]; 12.5 mg/kg i.p., between 30 and 240 min post-dose): approximately 11 fold | MG per mg brain tissue ([6]; 12.5 mg/kg i.p.): 11.8±4.1 ng/mg of brain tissue | MG per mg brain tissue ([6]; 25 mg/kg i.p.): 14.1±3.1 ng/mg of brain tissue | increase in brain MG levels compared to vehicle-treated mice ([6]; summary statement in discussion): > 10 fold

Reference: article PMC6467756 (Journal of medicinal chemistry, 2019)
